Data taken from publication PMC9091711 (RSC Advances, 2018).

Legend:
caspase-3 = test: Active caspase-3 expression by flow cytometry; type: cell-based, human; details: Jurkat cells, 24 h, 4a at IC50 concentration
Summary of the method: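 Jurkat cells were seeded at 1 × 10^6 cells per well and left 12 h, then exposed to the test compound for 24 h. Cells were harvested, fixed in 70% ice-cold ethanol at −20 °C for 30 min, and washed twice with PBS. They were stained with FITC anti-active caspase-3 antibody for 60 min at room temperature in the dark, washed, resuspended in PBS and analysed by flow cytometry.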

Jurkat cells = test: Annexin V-FITC/PI apoptosis assay by flow cytometry; type: cell-based, human; details: 24 h, 4a at IC50 concentration
[1] = cited from earlier work

Compound	Active caspase-3 expression (M2, apoptotic cells) (caspase-3) [%]	Apoptotic dying cells (M2, Annexin-V-FITC fluorescence intensity) (Jurkat cells) [%]	Cells in late stage apoptosis (Jurkat cells; Annexin V-FITC/PI) [%]	Stability in solution [1]
CC[C@@]1(O)C(=O)OCc2c1cc1n(c2=O)Cc2cc3ccccc3nc2-1 [CPT, camptothecin]	> 54	68	14	
CC(C)(C)C[C@@H]1N[C@@H](C(=O)N[C@H]2CC[C@H](O)CC2)[C@H](c2cccc(Cl)c2F)[C@]12C(=O)Nc1cc(Cl)ccc12 [MI-773]				low stability in solution
